Test results reported in ChEMBL document CHEMBL4373712, “Bioactivatable Pseudotripeptidization of Cyclic Dipeptides To Increase the Affinity toward Oligopeptide Transporter 1 for Enhanced Oral Absorption: An Application to Cyclo(l-Hyp-l-Ser) (JBP485)” (J Med Chem, 2019).

Legend:
[1] = Half life in pH 5.8 phosphate buffer at 5 mM by HPLC analysis; format: physicochemical
Procedure, shortened: (§1)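 Compound at 5 mM in 0.1 M HCl, pH 4.5 acetate buffer, pH 5.8/6.8/7.2 phosphate buffers, SGF (pH 1.2) and SIF (pH 6.8), prepared per Chinese Pharmacopoeia. Samples taken at 0-20 h and analyzed by HPLC-UV. k = 2.303×slope of log C versus time; t1/2 = 0.693/k.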

[2] = Half life in pH 6.8 simulated intestinal fluid at 5 mM by HPLC analysis; format: ADME; procedure, shortened: as §1
[3] = Half life in Sprague-Dawley rat liver homogenates at 5 mM by HPLC analysis; format: ADME, tissue-based
Procedure, shortened: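 Jejunum and liver homogenates from male SD rats in pH 7.4 PBS, adjusted to 200 µg/mL protein, and rat plasma. Each incubated with compound at 5 mM at 37 °C.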

[4] = Apparent permeability across human Caco2 cells at 0.5 mM measured after 5 to 60 mins by UPLC-MS/MS analysis; format: ADME, cell-based; conditions: caco-2, 500 µM
Procedure, shortened: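 Caco-2 cells grown on 0.4 µm transwell inserts; monolayers used only with TEER >300 Ω/cm². Compound at 0.5 mM in apical pH 6.0 HBSS, basolateral pH 7.4 HBSS, 37 °C. Basolateral samples taken at 5, 15, 30, 45 and 60 min. Quantified by UPLC-MS/MS; Papp from steady-state flux, area and initial donor concentration. Three repeats.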

[5] = molecular target: T1, Solute carrier family 15 member 1 (Homo sapiens, UniProt P46059); test: Substrate activity at PEPT1 in human Caco2 cells assessed as protein-mediated drug uptake at 0.5 mM measured after 10 mins in pH 6 HBSS buffer by UPLC-MS/MS analysis; format: ADME, cell-based; conditions: caco-2, pH 6, 10 min, 500 µM
T1 sequence (P46059 whole entry): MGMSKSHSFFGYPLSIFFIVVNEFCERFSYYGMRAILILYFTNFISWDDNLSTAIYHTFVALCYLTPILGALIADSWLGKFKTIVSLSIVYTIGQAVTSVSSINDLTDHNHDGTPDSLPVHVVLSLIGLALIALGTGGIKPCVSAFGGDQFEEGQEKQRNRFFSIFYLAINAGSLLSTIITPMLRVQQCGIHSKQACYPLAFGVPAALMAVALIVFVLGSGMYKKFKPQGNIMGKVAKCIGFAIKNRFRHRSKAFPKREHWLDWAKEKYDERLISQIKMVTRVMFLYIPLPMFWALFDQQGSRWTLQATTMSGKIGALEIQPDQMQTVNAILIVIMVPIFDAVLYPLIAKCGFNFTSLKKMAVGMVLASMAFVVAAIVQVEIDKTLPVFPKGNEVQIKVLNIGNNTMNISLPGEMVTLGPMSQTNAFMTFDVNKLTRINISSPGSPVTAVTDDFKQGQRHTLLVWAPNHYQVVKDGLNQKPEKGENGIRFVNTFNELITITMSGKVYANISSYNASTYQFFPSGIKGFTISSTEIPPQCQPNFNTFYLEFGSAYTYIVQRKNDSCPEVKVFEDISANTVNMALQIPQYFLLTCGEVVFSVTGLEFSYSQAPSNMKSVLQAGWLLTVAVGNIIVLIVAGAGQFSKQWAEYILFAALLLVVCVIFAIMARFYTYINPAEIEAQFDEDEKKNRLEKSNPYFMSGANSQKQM
Procedure, shortened: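 Caco-2 cells incubated 10 min with 0.5 mM compound in HBSS at pH 6.0 or pH 7.4, washed three times in ice-cold PBS pH 7.4, homogenised. Protein by DC assay; drug by UPLC-MS/MS; n=3.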

[6] = molecular target: T1, Solute carrier family 15 member 1; test: Substrate activity at PEPT1 in human Caco2 cells assessed as inhibition of Gly-Sar uptake measured after 10 mins by UPLC-MS/MS analysis; format: cell-based
Procedure, shortened: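 Caco-2 cells with 0.5 mM Gly-Sar probe substrate and competitor at 0.5–50 mM. IC50 by nonlinear fitting; n=3.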

Rattus norvegicus = test: Anti-hepatitis activity in ANIT-induced po dosed Sprague-Dawley rat model of cholestasis assessed as reduction in serum total bilirubin level administered 30 mins prior to ANIT challenge and subsequent dosing at 8, 22, 32, and 46 hrs post ANIT challenge and measured 48 hrs post ANIT challenge; format: functional, organism-based
Procedure, shortened: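 Male SD rats, 6 weeks old, fasted 12 h, 6 per group. Cholestasis induced by ANIT 50 mg/kg ip in olive oil. Test agents were given in water; UDCA 100 mg/kg was given orally in CMC-Na. Dosing at 30 min before and 8, 22, 32 and 46 h after ANIT. Serum taken from the abdominal aorta under chloral hydrate anesthesia at 48 h; total bilirubin measured with an assay kit.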

[7] = molecular target: T2, Solute carrier organic anion transporter family member 2B1 (Homo sapiens, UniProt O94956); test: Substrate activity at OATPB in human Caco2 cells assessed as protein-mediated drug uptake at 0.5 mM measured after 10 mins in absence of OATPB substrate captopril by UPLC-MS/MS analysis; conditions: caco-2, 10 min, 500 µM
T2 sequence (O94956 whole entry): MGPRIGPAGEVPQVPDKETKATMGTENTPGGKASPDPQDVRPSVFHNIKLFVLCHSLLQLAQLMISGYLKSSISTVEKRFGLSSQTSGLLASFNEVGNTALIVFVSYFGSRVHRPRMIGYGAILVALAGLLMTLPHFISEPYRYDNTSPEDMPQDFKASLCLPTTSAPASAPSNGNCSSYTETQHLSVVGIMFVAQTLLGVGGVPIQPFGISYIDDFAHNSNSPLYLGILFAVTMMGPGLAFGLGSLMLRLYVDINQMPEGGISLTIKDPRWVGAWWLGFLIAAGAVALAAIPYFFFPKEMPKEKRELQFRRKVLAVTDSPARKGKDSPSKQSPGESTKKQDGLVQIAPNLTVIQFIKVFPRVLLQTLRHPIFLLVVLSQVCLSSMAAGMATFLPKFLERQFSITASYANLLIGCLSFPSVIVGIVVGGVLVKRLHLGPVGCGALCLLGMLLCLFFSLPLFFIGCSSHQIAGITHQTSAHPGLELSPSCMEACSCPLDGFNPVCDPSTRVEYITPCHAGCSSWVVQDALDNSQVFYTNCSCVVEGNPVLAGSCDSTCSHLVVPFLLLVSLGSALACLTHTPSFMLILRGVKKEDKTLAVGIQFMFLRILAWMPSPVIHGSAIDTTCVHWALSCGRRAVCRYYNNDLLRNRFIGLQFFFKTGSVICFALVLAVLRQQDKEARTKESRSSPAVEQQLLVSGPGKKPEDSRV

Row | half-life at 5000 µM [1] | half-life at 5000 µM [2] | half-life at 5000 µM [3] | Papp [4] | Drug uptake [5] | IC50 [6] | Drug uptake [7] | Structure (SMILES) | Activity (Rattus norvegicus)
1 | > 20 h | > 20 h | > 20 h | Impermeable | Active | 18.2 mM | Not Active | O=C1N[C@@H](CO)C(=O)N2C[C@H](O)C[C@@H]12 | Dose-dependent effect
2 | > 20 h | 7.9 h | 0.86 h | Permeable | Active | 2.9 mM | Not Active | CC(C)[C@H](N)C(=O)OC[C@@H]1NC(=O)[C@@H]2C[C@@H](O)CN2C1=O | Dose-dependent effect
